Reference: ChEMBL document CHEMBL2375308, “Synthesis and selected immunological properties of substituted quino[3,2-b]benzo[1,4]thiazines” (Eur J Med Chem, 2013)

Columns and labels:
PBMC [1] = assay: Inhibition of LPS-induced TNFalpha production in human PBMC at 25 ug/mL after overnight incubation relative to DMSO-treated control; format: functional
Procedure, shortened: (§1)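 Single-donor venous blood diluted 10× in RPMI-1640, 1 mL aliquots, stimulated with LPS (E. coli O111:B4). Compounds added at […]; corresponding DMSO dilutions as controls. Overnight incubation, supernatants frozen at −20 °C, TNF-α measured by biological assay; percentage inhibition versus DMSO control.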

PBMC [2] = assay: Cytotoxicity against human PBMC cells at 50 ug/mL after 24 hrs by MTT assay relative to DMSO-treated control; format: cell-based
Procedure, shortened: (§2)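 Ficoll-isolated PBMC ([…]) in supplemented RPMI-1640, 2 × 10⁵/well, cultured 24 h with the preparations at the indicated concentrations; compounds dissolved in DMSO (10 mg/mL stock) and diluted in medium.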

PBMC [3] = assay: Antiproliferative activity against PHA-stimulated human PBMC at 50 ug/mL after 4 days by MTT assay relative to DMSO-treated control; format: functional
Procedure, shortened: (§3)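 PBMC from one donor's heparinized blood, Ficoll gradient isolated, in RPMI-1640 with 10% FCS; 2 × 10⁵ cells/well. PHA added at […]; compounds from DMSO stock (10 mg/mL) diluted in medium; matching DMSO dilutions as control. Four-day culture, proliferation read by MTT colorimetry; percentage inhibition versus control.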

PBMC [4] = assay: Antiproliferative activity against PHA-stimulated human PBMC at 10 ug/mL after 4 days by MTT assay relative to DMSO-treated control; format: functional; procedure, shortened: as §3
PBMC [5] = assay: Cytotoxicity against human PBMC cells at 10 ug/mL after 24 hrs by MTT assay relative to DMSO-treated control; format: cell-based; procedure, shortened: as §2
PBMC [6] = assay: Inhibition of LPS-induced TNFalpha production in human PBMC at 5 ug/mL after overnight incubation relative to DMSO-treated control; format: functional; procedure, shortened: as §1

SMILES	inhibition at 25 µg/mL (PBMC [1])	Activity (PBMC [2])	Activity (PBMC [3])	Activity (PBMC [4])	Activity (PBMC [5])	inhibition at 5 µg/mL (PBMC [6])
Cc1ccc(S(=O)(=O)NCCCN2c3ccc(Cl)cc3Sc3cc4ccccc4nc32)cc1	20.9%	Non-toxic	22.7%	12.9%	Non-toxic	5.9%
CS(=O)(=O)NCCCN1c2ccc(Cl)cc2Sc2cc3ccccc3nc21	30.5%	Non-toxic	74.4%	73.4%	Non-toxic	1.2%
Clc1ccc2c(c1)Sc1cc3ccccc3nc1N2	9.6%	Non-toxic	5.7%	-0.3%	Non-toxic	2%
Brc1cccc2c1Sc1cc3ccccc3nc1N2	8.4%	Non-toxic	16.4%	0.1%	Non-toxic	13.6%
Cc1ccc(S(=O)(=O)NCCCN2c3ccccc3Sc3cc4ccccc4nc32)cc1	15.6%	Non-toxic	-0.8%	6.6%	Non-toxic	3.8%
CSc1ccc2c(c1)Sc1cc3ccccc3nc1N2CCCNC(C)=O	64.5%	Non-toxic	68.8%	72.5%	Non-toxic	71.7%
CSc1ccc2c(c1)Sc1cc3ccccc3nc1N2	19.2%	Non-toxic	2.9%	0%	Non-toxic	22.5%
CSc1ccc2c(c1)Sc1cc3ccccc3nc1N2CCCCNS(C)(=O)=O	13.2%	Non-toxic	62.7%	53.3%	Non-toxic	72.8%
c1ccc2c(c1)Nc1nc3ccccc3cc1S2	16.1%	Non-toxic	14.4%	7.1%	Non-toxic	25.6%
FC(F)(F)c1cccc2c1Sc1cc3ccccc3nc1N2	-2.6%	Non-toxic	13.6%	2.3%	5%	74.9%
CC(=O)NCCCN1c2ccccc2Sc2cc3ccccc3nc21	32.2%	91.9%	92.4%	68.7%	Non-toxic	-0.4%
CCOC(=O)NCCCCN1c2ccc(Cl)cc2Sc2cc3ccccc3nc21	8.41%	Non-toxic	-12%	-0.7%	Non-toxic	13.2%
CSc1ccc2c(c1)Sc1cc3ccccc3nc1N2CCCCNC(C)=O	60.4%	7.9%	42%	54.7%	Non-toxic	46.8%
CCOC(=O)NCCCCN1c2ccc(SC)cc2Sc2cc3ccccc3nc21	33.1%	Non-toxic	27.8%	44.3%	Non-toxic	50.9%
CCOC(=O)NCCCN1c2ccc(SC)cc2Sc2cc3ccccc3nc21	70.1%	Non-toxic	38.8%	45.4%	Non-toxic	74.9%
Clc1cccc2c1Sc1cc3ccccc3nc1N2	4.6%	13%	10.8%	10.7%	Non-toxic	17%
Fc1ccc2c(c1)Sc1cc3ccccc3nc1N2				100%	50%	
